The source made the active and inactive calls. The calls are words filed in the database; no cut-off is given here.

Data on two molecules can be found in ChEMBL document CHEMBL4257472, “Antitumor effect of sikokianin C, a selective cystathionine β-synthase inhibitor, against human colon cancer in vitro and in vivo” (Medchemcomm, 2018).

Series [1] concerns HT-29. Kind of series: Antitumor activity against human HT-29 cells xenografted in BALB/c nude mouse assessed as tumor growth inhibition at 10 mg/kg, sc administered once daily for 6 days followed by 1 day interval and subsequent dosing for 6 days. The class given is functional, organism-based. A digest of the protocol:
(§1)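 Male BALB/c nude mice, five weeks old, given s.c. HT29 cells (100 μL of 1 × 10^7 cells/mL) in the right armpit. Randomized when tumours reached about 100 mm3. Daily s.c. dosing at 3 or 10 mg/kg/d, vehicle 1% DMSO with 0.5% carboxymethylcellulose in PBS, 6 d on and 1 d off, 12 treatments in total, n = 6. Tumour volume by calipers (0.5 × L × W²) and body weight monitored. Tumours excised and weighed on day 28.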

Series [2] addresses T1, Cystathionine beta-synthase (Homo sapiens, UniProt P35520).
T1 sequence (P35520 whole entry): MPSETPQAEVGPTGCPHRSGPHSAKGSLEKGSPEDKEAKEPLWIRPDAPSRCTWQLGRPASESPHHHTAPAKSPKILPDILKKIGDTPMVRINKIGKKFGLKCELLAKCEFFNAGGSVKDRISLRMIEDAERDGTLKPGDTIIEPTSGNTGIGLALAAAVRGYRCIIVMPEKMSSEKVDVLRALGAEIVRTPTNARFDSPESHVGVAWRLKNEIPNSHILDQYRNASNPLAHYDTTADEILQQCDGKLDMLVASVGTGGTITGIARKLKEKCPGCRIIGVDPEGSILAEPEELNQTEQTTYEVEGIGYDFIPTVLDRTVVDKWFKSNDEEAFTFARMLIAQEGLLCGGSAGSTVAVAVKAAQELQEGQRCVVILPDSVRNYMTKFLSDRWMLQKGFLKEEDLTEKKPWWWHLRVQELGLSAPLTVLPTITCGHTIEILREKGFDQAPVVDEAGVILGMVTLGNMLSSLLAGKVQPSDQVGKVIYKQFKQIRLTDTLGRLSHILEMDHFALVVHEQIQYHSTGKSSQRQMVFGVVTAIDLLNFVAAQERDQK
Description: Inhibition of full-length GST-fused human CBS assessed as reduction in H2S production using 2 mM […] as substrate preincubated for 3 mins followed by substrate addition. A digest of the protocol:
(§2)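 Lead sulfide H2S assay on purified human CBS (5 μg, wild-type or alanine mutant) in 200 μL of 50 mM HEPES pH 7.4 with 5% DMSO and 0.4 mM lead nitrate. Enzyme and 2 mM homocysteine preincubated 3 min at 37 °C, then 2 mM cysteine added. Lead sulfide read at 390 nm (ε 5500 M−1 cm−1). Activity is relative to a DMSO control, mean ± SD (n = 3). The detergent test included 0.01% Triton X-100.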

In series [3] the test system is Mus musculus. Description: Toxicity in BALB/c nude mouse xenografted with human HT-29 cells assessed as effect on body weight at 10 mg/kg, sc administered once daily for 6 days followed by 1 day interval and subsequent dosing for 6 days. The class given is organism-based. To be noted: in vivo. A digest of the protocol:
as §1
On the technique in general: Xenograft models place foreign cells or tissue in a host animal.

The test system of series [4] is HT-29. Kind of series: Antiproliferative activity against human HT-29 cells after 24 hrs by CCK8 assay. The class given is functional, cell-based. The note with it: HT-29, 24 h. The method, boiled down: (§3)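 HT29 cells grown in DMEM with 10% FBS and 1% penicillin–streptomycin, 37 °C, 5% CO2. Seeded at 1 × 10^4 cells/well, cultured 24 h, then exposed to varying compound concentrations for 24 h. CCK-8 added for 2 h at 37 °C and OD450 read. Viability expressed as % of untreated medium control. IC50 fitted from means ± SD (n = 4). Knockdown cells were transfected with CBS siRNA for 48 h beforehand.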

Series [5] relates to HT-29. Kind of series: Antiproliferative activity against human HT-29 cells harboring CBS SiRNA after 24 hrs by CCK8 assay. The class given is functional, cell-based. The note with it: HT-29, 24 h. The method, boiled down: as §3
In series [6] the test system is HT-29. Description: Antitumor activity against human HT-29 cells xenografted in BALB/c nude mouse assessed as reduction in tumor weight at 10 mg/kg, sc administered once daily for 6 days followed by 1 day interval and subsequent dosing for 6 days relative to control. Also on record: scale not given: the % may be the effect or the level left. It is filed as functional. A digest of the protocol:
as §1

Series [7] concerns the target T2, Cystathionine beta-synthase (Homo sapiens) (UniProt P35520).
T2 sequence (whole entry): T1 sequence (P35520 whole entry)
Description: Non-competitive inhibition of full-length GST-fused human CBS using […] as substrate by Lineweaver-burk plot analysis.

The species named for series [8] is Homo sapiens. Kind of series: Selectivity ratio of IC50 for human CBS H203A mutant to IC50 for full-length GST-fused human CBS.
Series [9] deals with Cystathionine beta-synthase (Homo sapiens, UniProt P35520, Y308A). Kind of series: Inhibition of human CBS Y308A mutant assessed as reduction in H2S production using 2 mM […] as substrate preincubated for 3 mins followed by substrate addition. A digest of the protocol:
as §2

Series [10] relates to Mus musculus. Description: Toxicity in BALB/c nude mouse xenografted with human HT-29 cells assessed as effect on body weight at 3 to 10 mg/kg, sc administered once daily for 6 days followed by 1 day interval and subsequent dosing for 6 days. The class given is organism-based. To be noted: in vivo. A digest of the protocol: as §1
In series [11] the target is T2, Cystathionine beta-synthase (Homo sapiens). Kind of series: Competitive inhibition of full-length GST-fused human CBS up to 10 uM using […] as substrate by Lineweaver-burk plot analysis.
In series [12] the target is Cystathionine beta-synthase (Homo sapiens, UniProt P35520, Y223A). Kind of series: Inhibition of human CBS Y223A mutant assessed as reduction in H2S production using 2 mM […] as substrate preincubated for 3 mins followed by substrate addition. The method, boiled down: as §2
The target of series [13] is T1, Cystathionine beta-synthase. Description: Inhibition of full-length GST-fused human CBS assessed as reduction in H2S production using 20 mM […] as substrate preincubated for 3 mins followed by substrate addition. A digest of the protocol: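 Same lead sulfide H2S assay on purified human wild-type CBS (5 μg, 50 mM HEPES pH 7.4, 5% DMSO, 0.4 mM lead nitrate, 37 °C), with cysteine raised to 20 mM and homocysteine kept at 2 mM. Lead sulfide read at 390 nm.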

The target in series [14] is Cystathionine beta-synthase (Homo sapiens, UniProt P35520, N194A). Description: Inhibition of human CBS N194A mutant assessed as reduction in H2S production using 2 mM […] as substrate preincubated for 3 mins followed by substrate addition. The method, boiled down:
as §2

The target in series [15] is T1, Cystathionine beta-synthase. Kind of series: Inhibition of full-length GST-fused human CBS assessed as reduction in H2S production using […] as substrate preincubated for 3 mins followed by substrate addition measured in presence of Triton X-100. A digest of the protocol:
as §2

Series [16] relates to HT-29. Kind of series: Antitumor activity against human HT-29 cells xenografted in sc dosed BALB/c nude mouse assessed as tumor growth inhibition administered once daily for 6 days followed by 1 day interval and subsequent dosing for 6 days. It is filed as functional, organism-based. A digest of the protocol:
as §1

In series [17] the test system is HT-29. Kind of series: Induction of apoptosis in human HT-29 cells after 24 hrs by Annexin V-FITC/propidium iodide staining based flow cytometry. It is filed as functional, cell-based. A digest of the protocol: (§4)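 HT29 cells seeded at 5 × 10^5 per well and treated 24 h with 0.5, 1 or 2 μM compound. Cells trypsinized, washed in cold PBS, stained with FITC–Annexin V and PI for 15 min in the dark at room temperature. 10 000 cells analysed by flow cytometry. Annexin V-positive percentage reported as mean ± SD of three independent experiments.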
A general note: Flow cytometry measures light scatter and fluorescence of single cells or particles in a stream.

Series [18] addresses Cystathionine beta-synthase (Homo sapiens, UniProt P35520, H203A). Description: Inhibition of human CBS H203A mutant assessed as reduction in H2S production using […] preincubated for 3 mins followed by substrate addition. The method, boiled down: as §2
For series [19], the system named is HT-29. Kind of series: Induction of apoptosis in human HT-29 cells at 2 uM after 24 hrs by Annexin V-FITC/propidium iodide staining based flow cytometry relative to control. The class given is functional. The method, boiled down:
as §4

Series [20] can be described thus: Selectivity ratio of IC50 for human HT-29 cells harboring CBS SiRNA to IC50 for human HT-29 cells. It is filed as functional.
The species named for series [21] is Homo sapiens. Description: Selectivity ratio of IC50 for human CBS Y308A mutant to IC50 for full-length GST-fused human CBS.
Series [22] deals with Cystathionine beta-synthase (Homo sapiens, UniProt P35520, T193A). Description: Inhibition of human CBS T193A mutant assessed as reduction in H2S production using […] as substrate preincubated for 3 mins followed by substrate addition. A digest of the protocol:
as §2

Series [23] has as its system HT-29. Kind of series: Induction of apoptosis in human HT-29 cells at 1 uM after 24 hrs by Annexin V-FITC/propidium iodide staining based flow cytometry relative to control. The class given is functional. The method, boiled down: as §4
For series [24], the system named is HT-29. Description: Induction of apoptosis in human HT-29 cells at 0.5 uM after 24 hrs by Annexin V-FITC/propidium iodide staining based flow cytometry relative to control. The class given is functional. The method, boiled down: as §4

Chain of Cystathionine beta-synthase (Homo sapiens, UniProt P35520, T193A) (P35520 whole entry T193A): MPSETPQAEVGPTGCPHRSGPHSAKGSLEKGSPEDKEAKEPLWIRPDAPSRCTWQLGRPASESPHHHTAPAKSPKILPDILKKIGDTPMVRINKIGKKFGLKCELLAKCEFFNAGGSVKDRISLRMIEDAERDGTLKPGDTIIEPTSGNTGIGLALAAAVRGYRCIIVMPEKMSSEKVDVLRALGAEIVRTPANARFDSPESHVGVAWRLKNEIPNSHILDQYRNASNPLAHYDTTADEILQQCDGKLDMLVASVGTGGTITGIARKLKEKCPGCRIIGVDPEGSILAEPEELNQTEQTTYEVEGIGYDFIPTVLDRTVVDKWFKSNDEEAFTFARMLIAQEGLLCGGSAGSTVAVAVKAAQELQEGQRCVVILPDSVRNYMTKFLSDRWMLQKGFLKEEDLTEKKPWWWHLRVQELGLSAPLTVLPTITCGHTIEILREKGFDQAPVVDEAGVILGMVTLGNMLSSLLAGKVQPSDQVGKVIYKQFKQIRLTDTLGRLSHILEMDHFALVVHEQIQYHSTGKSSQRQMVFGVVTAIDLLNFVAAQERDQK
Chain of Cystathionine beta-synthase (Homo sapiens, UniProt P35520, N194A) (P35520 whole entry N194A): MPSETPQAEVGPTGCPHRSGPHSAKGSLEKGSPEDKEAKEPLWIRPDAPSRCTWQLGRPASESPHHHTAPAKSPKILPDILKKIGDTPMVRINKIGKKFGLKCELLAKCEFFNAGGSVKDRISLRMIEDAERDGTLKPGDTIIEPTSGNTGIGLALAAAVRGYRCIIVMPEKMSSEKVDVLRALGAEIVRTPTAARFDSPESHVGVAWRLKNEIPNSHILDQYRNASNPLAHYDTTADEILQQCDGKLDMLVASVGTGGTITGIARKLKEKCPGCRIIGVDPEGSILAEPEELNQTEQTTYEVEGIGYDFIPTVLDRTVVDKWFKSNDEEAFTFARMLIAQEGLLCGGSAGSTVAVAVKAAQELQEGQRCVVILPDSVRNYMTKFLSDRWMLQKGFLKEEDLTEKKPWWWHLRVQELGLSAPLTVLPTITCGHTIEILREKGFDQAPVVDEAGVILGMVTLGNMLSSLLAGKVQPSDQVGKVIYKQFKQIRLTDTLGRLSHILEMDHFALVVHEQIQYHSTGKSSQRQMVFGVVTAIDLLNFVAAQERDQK
Chain of Cystathionine beta-synthase (Homo sapiens, UniProt P35520, Y308A) (P35520 whole entry Y308A): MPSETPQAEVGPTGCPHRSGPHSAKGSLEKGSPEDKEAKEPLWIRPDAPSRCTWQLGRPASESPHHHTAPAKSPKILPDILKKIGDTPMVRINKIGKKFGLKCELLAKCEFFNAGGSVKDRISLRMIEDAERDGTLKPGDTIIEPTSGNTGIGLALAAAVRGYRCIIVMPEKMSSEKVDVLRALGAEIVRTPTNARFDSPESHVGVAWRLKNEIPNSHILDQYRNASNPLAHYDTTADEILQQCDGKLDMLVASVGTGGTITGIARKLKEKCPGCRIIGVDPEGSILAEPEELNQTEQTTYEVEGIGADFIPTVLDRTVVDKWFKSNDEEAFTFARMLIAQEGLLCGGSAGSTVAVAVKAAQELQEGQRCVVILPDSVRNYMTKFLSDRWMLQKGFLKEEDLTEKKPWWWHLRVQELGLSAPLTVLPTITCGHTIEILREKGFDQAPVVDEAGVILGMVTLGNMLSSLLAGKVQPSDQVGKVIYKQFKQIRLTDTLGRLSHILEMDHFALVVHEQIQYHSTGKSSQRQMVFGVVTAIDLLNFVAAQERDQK
Chain of Cystathionine beta-synthase (Homo sapiens, UniProt P35520, Y223A) (P35520 whole entry Y223A, the tested form may be a part): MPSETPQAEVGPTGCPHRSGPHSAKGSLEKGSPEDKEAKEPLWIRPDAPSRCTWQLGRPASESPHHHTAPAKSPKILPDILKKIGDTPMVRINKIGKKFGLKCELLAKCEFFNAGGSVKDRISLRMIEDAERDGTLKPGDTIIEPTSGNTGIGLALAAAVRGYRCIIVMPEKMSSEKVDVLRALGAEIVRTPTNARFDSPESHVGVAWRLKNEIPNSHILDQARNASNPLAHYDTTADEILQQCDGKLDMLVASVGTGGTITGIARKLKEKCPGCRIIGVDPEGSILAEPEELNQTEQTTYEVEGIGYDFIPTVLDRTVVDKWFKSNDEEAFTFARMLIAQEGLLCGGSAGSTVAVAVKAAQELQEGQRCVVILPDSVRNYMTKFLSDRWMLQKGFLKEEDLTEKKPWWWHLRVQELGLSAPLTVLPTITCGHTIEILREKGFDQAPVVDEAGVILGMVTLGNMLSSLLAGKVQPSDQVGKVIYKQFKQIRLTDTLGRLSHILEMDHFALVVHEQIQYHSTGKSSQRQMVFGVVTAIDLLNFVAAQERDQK
Chain of Cystathionine beta-synthase (Homo sapiens, UniProt P35520, H203A) (P35520 whole entry H203A): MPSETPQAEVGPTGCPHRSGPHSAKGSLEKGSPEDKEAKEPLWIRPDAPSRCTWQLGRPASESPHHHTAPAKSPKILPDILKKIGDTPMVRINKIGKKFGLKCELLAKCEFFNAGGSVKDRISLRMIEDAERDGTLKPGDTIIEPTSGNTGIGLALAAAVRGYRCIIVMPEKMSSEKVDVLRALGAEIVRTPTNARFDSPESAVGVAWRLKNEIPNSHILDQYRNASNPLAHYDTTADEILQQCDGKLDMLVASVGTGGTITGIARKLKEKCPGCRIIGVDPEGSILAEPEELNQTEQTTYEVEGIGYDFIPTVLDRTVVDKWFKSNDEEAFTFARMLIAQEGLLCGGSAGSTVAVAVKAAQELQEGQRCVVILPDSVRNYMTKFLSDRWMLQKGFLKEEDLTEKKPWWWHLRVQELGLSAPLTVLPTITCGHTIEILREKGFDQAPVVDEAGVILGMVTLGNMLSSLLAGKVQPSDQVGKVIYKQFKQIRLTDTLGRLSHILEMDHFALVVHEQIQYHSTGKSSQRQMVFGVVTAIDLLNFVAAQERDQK

The IC50 is the point on the concentration scale where inhibition reaches its midpoint. `NOCC(=O)O` [CARBOXYMETHOXYLAMINE]: the TGI result with HT-29 [1] was “Active”. In addition, the half-maximal inhibitory concentration (IC50) in series [2] was found to be 7.5 µM; with HT-29 [4] it was 159 µM; with HT-29 [5] it was 287 µM. The Activity entry with Mus musculus [3] is given as “Non-Toxic”; in the series on HT-29 [6], 44%. In addition, the inhibition result in series [7] was “Active”.

For `COc1ccc([C@H]2Oc3cc(O)cc(O)c3C(=O)[C@@H]2[C@H]2C(=O)c3c(O)cc(O)cc3O[C@@H]2c2ccc(O)cc2)cc1` [SIKOKIANIN C], the Ratio IC50 was 48 in the series listed under Homo sapiens [8], 3 in series [20] and 27 in the series filed under Homo sapiens [21]. The IC50 was 24 µM in [9]; 16.9 µM in series [12]; 5.5 µM in series [13]; 18.7 µM in series [14]; 1.4 µM in series [15]; 0.9 µM in series [2]. In addition, the IC50 is 43 µM in series [18], 1.6 µM in the series with HT-29 [4], 4.7 µM in the series with HT-29 [5] and 11.2 µM in series [22]. For the same molecule, the Activity result in the series with Mus musculus [10] was “Non-Toxic”; in the series on HT-29 [16], “Dose-dependent effect”; with HT-29 [17] it was “Dose-dependent effect”; in the series on HT-29 [19] it was 31.5%; in the series on HT-29 [6], 46%; with HT-29 [23] it was 22%. The molecule further displayed an Activity in the series with HT-29 [24] of 17.1%. Further, in [11], the inhibition result was “Active”.
